According to ChEMBL document CHEMBL2375338, “Hydrolyzable tannins of tamaricaceous plants. V. Structures of monomeric-trimeric tannins and cytotoxicity of macrocyclic-type tannins isolated from Tamarix nilotica (1)” (J Nat Prod, 2013):

Assays:
[1] = Cytotoxicity against human HPLF cells after 48 hrs by MTT assay; format: cell-based
Outline: (§1)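 Adherent cells seeded 5 × 10^3/well and grown 48 h, then medium replaced with fresh medium holding test compound (DMSO stock 20 mM; top well 100 μM, serial 2-fold dilutions, triplicate wells). After a further 48 h, cells were washed with PBS lacking Ca/Mg and given 0.2 mg/mL MTT for 4 h. Lysis was in DMSO and A540 was read. CC50 came from the dose–response curve.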

[2] = Cytotoxicity against human HGF cells after 48 hrs by MTT assay; format: cell-based; outline: as §1
[3] = Cytotoxicity against human HPC cells after 48 hrs by MTT assay; format: cell-based; outline: as §1
HSC-3 = assay: Cytotoxicity against human HSC3 cells after 48 hrs by MTT assay; format: functional; details: HSC-3, 48 h; outline: as §1
HSC-4 = assay: Cytotoxicity against human HSC4 cells after 48 hrs by MTT assay; format: functional; details: HSC-4, 48 h; outline: as §1
HSC-2 = assay: Cytotoxicity against human HSC2 cells after 48 hrs by MTT assay; format: functional; details: HSC-2, 48 h; outline: as §1
HL-60 = assay: Cytotoxicity against human HL60 cells after 48 hrs by trypan blue exclusion assay; details: HL-60, 48 h

| SMILES | CC50 at 48 h [1] [µM] | CC50 at 48 h [2] [µM] | CC50 at 48 h [3] [µM] | CC50 (HSC-3) [µM] | CC50 (HSC-4) [µM] | CC50 (HSC-2) [µM] | CC50 (HL-60) [µM] |
| --- | --- | --- | --- | --- | --- | --- | --- |
| O=C1O[C@@H]2O[C@@H]3COC(=O)c4cc(O)c(O)c(O)c4-c4c(cc(O)c(O)c4O)C(=O)O[C@H]3[C@H](OC(=O)c3cc(O)c(O)c(O)c3)[C@H]2OC(=O)c2cc(O)c(O)c(O)c2Oc2c(O)cc(cc2O)C(=O)O[C@@H]2O[C@H](CO)[C@@H](O)[C@H](OC(=O)c3cc(O)c(O)c(O)c3)[C@H]2OC(=O)c2cc(O)c(O)c(O)c2Oc2cc1cc(O)c2O | > 100 | > 100 | 81 | 21.9 | 24.5 | 18.5 | 70.8 |
| O=C1O[C@@H]2O[C@@H]3COC(=O)c4cc(O)c(O)c(O)c4-c4c(cc(O)c(O)c4O)C(=O)O[C@H]3[C@H](OC(=O)c3cc(O)c(O)c(O)c3)[C@H]2OC(=O)c2cc(O)c(O)c(O)c2Oc2c(O)cc(cc2O)C(=O)O[C@@H]2O[C@@H]3COC(=O)c4cc(O)c(O)c(O)c4-c4c(cc(O)c(O)c4O)C(=O)O[C@H]3[C@H](OC(=O)c3cc(O)c(O)c(O)c3)[C@H]2OC(=O)c2cc(O)c(O)c(O)c2Oc2c(O)cc1cc2O | > 100 | 93.6 | 88.3 | 47.8 | 43 | 23 | 55.9 |
| O=C1O[C@@H]2O[C@@H]3COC(=O)c4cc(O)c(O)c(O)c4-c4c(cc(O)c(O)c4O)C(=O)O[C@H]3[C@H](OC(=O)c3cc(O)c(O)c(O)c3)[C@H]2OC(=O)c2cc(O)c(O)c(O)c2Oc2cc(cc(O)c2O)C(=O)O[C@@H]2O[C@H](CO)[C@@H](O)[C@H](OC(=O)c3cc(O)c(O)c(O)c3)[C@H]2OC(=O)c2cc(O)c(O)c(O)c2Oc2c(O)cc1cc2O | > 100 | > 100 | 80.3 | 20.8 | 26.6 | 20.2 | 62 |
| O=C1O[C@@H]2O[C@@H]3COC(=O)c4cc(O)c(O)c(O)c4-c4c(cc(O)c(O)c4O)C(=O)O[C@H]3[C@H](OC(=O)c3cc(O)c(O)c(O)c3)[C@H]2OC(=O)c2cc(O)c(O)c(O)c2Oc2cc(cc(O)c2O)C(=O)O[C@@H]2O[C@@H]3COC(=O)c4cc(O)c(O)c(O)c4-c4c(cc(O)c(O)c4O)C(=O)O[C@H]3[C@H](OC(=O)c3cc(O)c(O)c(O)c3)[C@H]2OC(=O)c2cc(O)c(O)c(O)c2Oc2c(O)cc1cc2O | > 100 | 95 | 84.3 | 24.3 | 28.7 | 19.9 | 54.2 |
| O=C1O[C@@H]2O[C@@H]3COC(=O)c4cc(O)c(O)c(O)c4-c4c(cc(O)c(O)c4O)C(=O)O[C@H]3[C@H](OC(=O)c3cc(O)c(O)c(O)c3)[C@H]2OC(=O)c2cc(O)c(O)c(O)c2Oc2cc(cc(O)c2O)C(=O)O[C@@H]2O[C@@H]3COC(=O)c4cc(O)c(O)c(O)c4-c4c(cc(O)c(O)c4O)C(=O)O[C@H]3[C@H](OC(=O)c3cc(O)c(O)c(O)c3)[C@H]2OC(=O)c2cc(O)c(O)c(O)c2Oc2cc(cc(O)c2O)C(=O)O[C@@H]2O[C@@H]3COC(=O)c4cc(O)c(O)c(O)c4-c4c(cc(O)c(O)c4O)C(=O)O[C@H]3[C@H](OC(=O)c3cc(O)c(O)c(O)c3)[C@H]2OC(=O)c2cc(O)c(O)c(O)c2Oc2c(O)cc1cc2O | > 100 | 96.6 | 90.7 | 34.2 | 42.9 | 22.3 | 30.5 |
